KCNK3 block: human KCNK3 channel inhibition, primary screen | CHO-KCNK3 thallium flux, FluxOR fluorescence; stronger effect = lower value | B-score at 10 µM | O14649 | 0.84% of 340,000 active;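 active = B-score under library mean minus 4 SD, starting fluorescence ratio at most library mean plus 5 SD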;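 note: more negative B-score means stronger inhibition of thallium flux through KCNK3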
hERG protect: shields human hERG channel from block by proarrhythmic agents | Q12809 | CHO-hERG, FluxOR thallium flux, dofetilide IC70 present | activation (rescue from dofetilide block), less the hit threshold, % at 10 µM | 0.51% of 310,000 active;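 active = activation above the mean of controls blocked by dofetilide plus 5 SD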;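 note: thallium influx through hERG after potassium depolarization seen as dye fluorescence rise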
Target sequence (Q12809 whole entry, looked up): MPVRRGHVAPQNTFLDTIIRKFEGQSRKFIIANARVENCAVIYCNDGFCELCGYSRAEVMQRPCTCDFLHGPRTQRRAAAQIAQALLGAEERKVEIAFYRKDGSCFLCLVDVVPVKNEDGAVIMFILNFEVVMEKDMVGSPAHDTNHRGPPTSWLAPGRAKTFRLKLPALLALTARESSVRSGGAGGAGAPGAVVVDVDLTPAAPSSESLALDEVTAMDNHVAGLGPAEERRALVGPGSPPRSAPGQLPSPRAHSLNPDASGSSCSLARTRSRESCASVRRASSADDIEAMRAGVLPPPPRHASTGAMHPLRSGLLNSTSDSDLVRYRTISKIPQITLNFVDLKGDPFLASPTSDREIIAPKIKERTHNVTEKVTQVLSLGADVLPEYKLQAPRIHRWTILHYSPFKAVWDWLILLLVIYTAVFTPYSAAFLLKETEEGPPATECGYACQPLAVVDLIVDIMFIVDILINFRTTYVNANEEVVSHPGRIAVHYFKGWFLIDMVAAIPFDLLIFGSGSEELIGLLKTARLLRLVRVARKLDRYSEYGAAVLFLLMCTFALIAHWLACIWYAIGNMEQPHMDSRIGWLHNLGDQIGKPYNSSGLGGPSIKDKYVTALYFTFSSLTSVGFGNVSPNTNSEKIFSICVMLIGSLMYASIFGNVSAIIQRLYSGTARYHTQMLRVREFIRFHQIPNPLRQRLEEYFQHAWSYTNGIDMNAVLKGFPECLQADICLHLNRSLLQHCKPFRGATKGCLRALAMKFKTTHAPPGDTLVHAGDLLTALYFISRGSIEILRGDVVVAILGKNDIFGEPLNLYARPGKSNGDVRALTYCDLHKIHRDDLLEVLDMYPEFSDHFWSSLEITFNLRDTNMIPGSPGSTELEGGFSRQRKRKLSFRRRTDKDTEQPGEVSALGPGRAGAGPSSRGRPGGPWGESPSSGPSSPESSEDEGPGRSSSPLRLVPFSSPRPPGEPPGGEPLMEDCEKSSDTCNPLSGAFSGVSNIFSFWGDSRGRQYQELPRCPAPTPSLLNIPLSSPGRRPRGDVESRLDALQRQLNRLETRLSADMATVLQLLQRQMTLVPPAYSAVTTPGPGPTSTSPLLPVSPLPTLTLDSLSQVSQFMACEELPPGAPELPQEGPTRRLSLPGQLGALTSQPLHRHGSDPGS
KCNQ1 inh: inhibitors of human KCNQ1 potassium channel. P51787. CHO-K1 KCNQ1, FluxOR thallium flux fluorescence; stronger effect = higher value. B-score at 10 µM. 1.3% of 310,000 active. AID 2642;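 active = compounds whose thallium flux B-score, printed positive for inhibition, exceeds three library SD while starting fluorescence stays within three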;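 note: channel opened by potassium depolarization with thallium stimulus after 20 min compound exposure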
KCNQ1 act: potentiates or activates the human KCNQ1 potassium channel | P51787 | CHO-K1 KCNQ1, thallium flux FluxOR fluorescence; stronger effect = higher value | B-score at 10 µM | 0.35% of 310,000 active;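 active = fluorescence ratio B-score, a plate-corrected score, at least three library SD, with initial intensity B-score within 5 SD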
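assay system = KCNQ1-transfected CHO-K1 cells | medium = assay buffer with matched DMSO | probe or stimulus = depolarizing K+/Tl+ stimulus, K2SO4 and Tl2SO4 each 12.5 mM in 5x stock | dosing = single dose | incubation = dye 90 min, compound 20 min, room temperature | detection = kinetic FluxOR fluorescence, 10 s baseline plus 110 s post-stimulus | evaluation = ratio B score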
KCNK9 block: blocks the human KCNK9 two-pore domain potassium channel; Q9NPC2; HEK293 KCNK9, FluxOR thallium flux fluorescence; stronger effect = lower value; B-score at 10 µM; 1.2% of 310,000 active;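 active = ratio B-score over 3 SD below the library mean, with starting fluorescence within 5 SD of its mean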;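 note: negative B-score means less thallium flux so channel inhibition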
Kir21 block: Kir2.1 (mouse) channel inhibition | HEK293-Kir2.1, FluxOR thallium flux fluorescence; stronger effect = lower value | B-score at 10 µM | 0.85% of 310,000 active;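 active = fluorescence ratio B-score at or below minus 3 SD of library scores, with starting-brightness B-score within 2 SD, cut at about -4.2 in these data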;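 note: channel flux triggered by added potassium and thallium sulfate stimulus; B-score of peak minus minimum fluorescence over baseline after thallium stimulus; more negative B-score means stronger Kir2.1 block with less thallium influx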
KCNK3 inh conf: human KCNK3 channel inhibition, confirmation assay; shares compounds with KCNK3 block; CHO-KCNK3 thallium flux, FluxOR fluorescence; 0% buffer, 100% carvedilol maximal block; ratio percent of control, % at 10 µM; 99% of 2,400 active;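 active = ratio percent of control, averaged over triplicates, above buffer control mean plus 5 SD, cut at about 64% in these data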;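 note: ratio is the fluorescence rise from min to max over baseline after thallium stimulus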
KCNK3 noninduced: counter-screen for KCNK3 inhibitors: effect in non-induced cells | non-induced KCNK3 parental cells, FluxOR thallium flux; stronger effect = lower value | AID 651747 | shares compounds with KCNK3 block | thallium flux ratio (lower = more inhibition) at 10 µM | 40% of 2,400 active;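 active = thallium flux ratio, averaged over three wells, more than 5 SD below the buffer control mean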;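 note: host cells are CHO cells without KCNK3 induction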
Of the large screens only hits and unclear results are named; the others gave an inactive call (follow-up assays come after a bar, where shown). Shown are actives, neighbours in structure and some others; about 3.8% of the full set was active somewhere.

Cc1sc2ncnc(N3CCN(S(=O)(=O)c4ccc(C(C)(C)C)cc4)CC3)c2c1C	none (no result: hERG protect, KCNQ1 inh, KCNQ1 act, KCNK9 block, Kir21 block)
Cc1ccc(C)c(CSCC(=O)NCc2cccs2)c1	KCNK3 block -10.9 | KCNK3 inh conf 84.3 | KCNK3 noninduced inactive
CC(C)CN(CC(C)C)c1nc(N)c(C#N)c(CC#N)c1C#N	KCNK3 block -11, KCNK9 block -7.5 | KCNK3 inh conf 92 | KCNK3 noninduced inactive
O=C(Nc1cccc(-n2cnnn2)c1)c1cccs1	KCNK3 block -10 | KCNK3 inh conf 79 | KCNK3 noninduced inactive
CCS(=O)(=O)N1CCC(N2CCC(C)CC2)CC1	none
CCN(CC(=O)Nc1c(F)cccc1F)C(=O)/C=C/c1ccc(Br)s1	none
CCN1C(=O)C(CC(=O)Nc2ccc(OC)cc2)N(CCc2ccc(F)cc2)C1=S (centres undefined)	KCNK3 block -9.01 | KCNK3 inh conf 116.3 | KCNK3 noninduced inactive
CN1CCN(S(=O)(=O)c2cccc(C(=O)Oc3ccc(Br)cc3F)c2)CC1	none
COc1ccc(NC(=O)COC(=O)c2cc(C)oc2C)cc1OC	none (no result: hERG protect, KCNQ1 inh, KCNQ1 act, KCNK9 block, Kir21 block)
O=C(COc1c(Cl)cccc1Cl)Nc1ccccc1N1CCCC1	KCNK3 block -9.11 | KCNK3 inh conf 120.7 | KCNK3 noninduced 0.132
O/N=C/c1cc(Br)ccc1OCc1ccc(F)cc1	none
O=C(Nc1ccccc1N1CCN(c2ccccc2)CC1)c1ccccc1F	KCNK3 block -9.74 | KCNK3 inh conf 125.0 | KCNK3 noninduced 0.112
CN1CCN(S(=O)(=O)c2cc([N+](=O)[O-])ccc2Cl)CC1	none
Cc1onc(-c2c(F)cccc2Cl)c1C(=O)Nc1cccc(S(=O)(=O)N2CCOCC2)c1	none (no result: hERG protect, KCNQ1 inh, KCNQ1 act, KCNK9 block, Kir21 block)
COc1cccc(OCc2nc(-c3cccc([N+](=O)[O-])c3)no2)c1	KCNK3 block -10 | KCNK3 inh conf 99 | KCNK3 noninduced inactive
CCOC(=O)c1ccc(NC(=S)Nc2ccc(C)cc2)cc1	none
Cc1cccc(OCC(=O)Nc2ccccc2N2CCCC2)c1C	KCNK3 block -9.8 | KCNK3 inh conf 118.3 | KCNK3 noninduced 0.142
CCN1/C(=C/c2ccc3cc(C)ccc3[n+]2CC)Sc2cc(C)c(C)cc21	none (no result: hERG protect, KCNQ1 inh, KCNQ1 act, KCNK9 block, Kir21 block)
CCCCOc1cccc(C2/C(=C(\O)c3ccc4c(c3)OCCO4)C(=O)C(=O)N2CCN2CCOCC2)c1 (centres undefined)	none
Cc1ccccc1Oc1cc(NC(=O)CCCn2nc(C)c([N+](=O)[O-])c2C)cc([N+](=O)[O-])c1	KCNK3 block -9.3 | KCNK3 inh conf 119 | KCNK3 noninduced inactive
CC(=O)c1cc(C(=O)Nc2ccc3ccccc3c2)c(C)o1	KCNK3 block -10.5 | KCNK3 inh conf 53.0 | KCNK3 noninduced inactive
Cc1cccc(-c2nc3c(c(=O)c4ccccc4n3C)c(=O)n2-c2ccccc2)c1	none
COc1ccc(OC)c(Nc2nc(NCc3ccco3)c3ccccc3n2)c1	KCNK3 block -17 | KCNK3 inh conf 134 | KCNK3 noninduced 0.15
CC(C)C1C(c2ccccc2)N(C)C(c2ccccc2)CC1(O)c1ccccc1 (centres undefined)	none
Cc1cc(C)cc(OCC(=O)Nc2ccccc2N2CCCCC2)c1	KCNK3 block -10.2 | KCNK3 inh conf 94.0 | KCNK3 noninduced inactive
Cc1cccc(-n2c(SCc3ccc([N+](=O)[O-])cc3)nnc2-c2c[nH]c3ccccc23)c1	KCNK3 block -10.9 | KCNK3 inh conf 107.7 | KCNK3 noninduced 0.155
C=CCOc1ccc(C(=O)c2ccccc2)c(OCC(=O)NC2(C#N)CCCC2)c1	KCNK3 block -8.7 | KCNK3 inh conf 90 | KCNK3 noninduced inactive
COC(=O)c1ccccc1N1CCS(=O)(=O)CC1	none
COc1ccc(OCC(=O)N/N=C(\C)CC(=O)Nc2cccc([N+](=O)[O-])c2)cc1	none
O=C(Nc1cccc(O)c1)c1cccc(NC(=O)c2cccs2)c1	KCNK3 block -13, KCNK9 block -8 | KCNK3 inh conf 110 | KCNK3 noninduced inactive
O=C(CCCCCN1C(=O)[C@@H]2Cc3ccccc3CN2C1=O)NCCc1ccccc1	none
COc1cc(/C=C/C(=O)OCC(=O)N2CCC(C)CC2)ccc1O	none
CC(C)c1nc2cc(C(=O)N(C)Cc3ccc(F)cc3)ccc2o1	none
COc1ccc(CCN2C(=S)N(C)C(=O)C2CC(=O)Nc2ccc(OC)cc2)cc1 (centres undefined)	KCNK3 block -9.2 | KCNK3 inh conf 86.3 | KCNK3 noninduced 0.147
O=C(C1CCCN(S(=O)(=O)c2cccc3nsnc23)C1)N1CC=C(c2ccccc2)CC1 (centres undefined)	KCNK3 block -15.4 (no result: hERG protect, KCNQ1 inh, KCNQ1 act, KCNK9 block, Kir21 block) | KCNK3 inh conf 115.3 | KCNK3 noninduced inactive
O=[N+]([O-])c1ccc(N2CCN(C(=S)NC3CCCCC3)CC2)cc1	KCNK3 block -8.84 | KCNK3 inh conf 104.3 | KCNK3 noninduced inactive
CCOc1cc(C2C3=C(CC(C)(C)CC3=O)N(CCOC)C3=C2C(=O)CC(C)(C)C3)ccc1O	none
Brc1ccc(-c2noc(CCc3ccccc3)n2)o1	none
N#C/C(=C\c1ccc(O)cc1)c1nc2ccccc2o1	KCNK3 block -11.1 | KCNK3 inh conf 130.0 | KCNK3 noninduced 0.123
O=C(NCc1ccccc1)c1cccc(COc2ccccc2Cl)c1	KCNK3 block -12, KCNQ1 inh 6 | KCNK3 inh conf 112 | KCNK3 noninduced inactive
COc1ccc(C(=O)c2c(-c3cccc(C)c3)oc3ccc(N4CCOCC4)cc23)cn1	none
Cc1cc(CN2CCOCC2)c(O)c(C2(C)CCCCC2)c1	KCNK3 block -9.7 | KCNK3 inh conf 108 | KCNK3 noninduced inactive
Brc1ccc(-c2noc(COc3ccc4ccccc4c3)n2)o1	KCNK3 block -9.08 | KCNK3 inh conf 102.0 | KCNK3 noninduced inactive
COc1cccc([C@@H]2CC=C(C(=O)O)CN2S(=O)(=O)c2ccc(C)cc2)c1	none (no result: hERG protect, KCNQ1 inh, KCNQ1 act, KCNK9 block, Kir21 block)
CC(OC(=O)c1ccc(Br)o1)C(=O)NCC1CCCCC1 (centres undefined)	none (no result: hERG protect, KCNQ1 inh, KCNQ1 act, KCNK9 block, Kir21 block)
CCOC(=O)Cc1csc(NC(=O)COc2c(C)cccc2C)n1	KCNK3 block -13.4 | KCNK3 inh conf 92.7 | KCNK3 noninduced inactive
O=C(NCCCSc1ccccc1)c1cc(Br)ccc1O	KCNK3 block -8.8 | KCNK3 inh conf 151 | KCNK3 noninduced 0.12
Cc1ccc(C(=O)NCC(c2ccco2)N2CCc3ccccc3C2)cc1 (centres undefined)	none
CC(OC(=O)C1CC1)C(=O)Nc1cc(C(F)(F)F)ccc1Cl (centres undefined)	KCNK3 block -9.92 | KCNK3 inh conf 77.0 | KCNK3 noninduced 0.152
C[C@H]1CN([C@@H](C)CO)C(=O)c2cccc(NS(=O)(=O)c3cn(C)cn3)c2O[C@H]1CN(C)S(C)(=O)=O	none (no result: hERG protect, KCNQ1 inh, KCNQ1 act, KCNK9 block, Kir21 block)
CCN1C(=O)C(CC(=O)Nc2ccc(OC)cc2)N(CCCN2CCN(c3ccc(F)cc3)CC2)C1=S (centres undefined)	none

High-throughput results from PubChem BioAssay.
